Measurements taken from publication PMC9845116 (Saudi Pharmaceutical Journal : SPJ, 2022).
Read-outs that look alike come from different tables or passages of the source.

Experiments:
Format in all cases: cell-based
Hela = test: MTT cell viability assay, Hela; settings: for IC50: 48 h
A549 = test: MTT cell viability assay, A549
HepG2 = test: MTT cell viability assay, HepG2
Hela cells [1] = test: Annexin V-FITC/PI apoptosis assay; settings: 24 h (control 14.06 %)
MCF-7 = test: MTT cell viability assay, MCF-7
[2] = tested on: human liver cell line L-O2; test: Cytotoxic activity on human liver cells
In short: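 L-02 cells were grown in DMEM with 10 % FBS and 1 % penicillin–streptomycin at 37 °C, 5 % CO2, then seeded at 2 × 10^4 cells per well in 96-well plates. Test compounds were made as 20 mM DMSO stocks and applied at various concentrations for 48 h. MTT (5 mg/mL stock in PBS) was added for 4 h at 37 °C in the dark. Formazan was dissolved in DMSO and read at 490 nm; triplicate experiments.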

Hela cells [3] = test: Hoechst 33,258 staining assay; settings: increasing concentration 0.5-4 μM, 24 h
In short: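 HeLa cells seeded at 1 × 10^4/well in twelve-well plates and grown 24 h in regular medium. Treated 24 h with test compound (0, 0.5, 1, 2, 4 μM) or 5-Fu (5.0 μM). Washed twice with PBS, stained with Hoechst 33,258 for 30 min in the incubator, washed, then imaged by fluorescence microscopy for apoptotic nuclear and cell morphology.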

Hela cells [4] = test: Colony formation assay, Hela; settings: 0.5 mM (so in the source), vs 5-Fu 5 μM
In short: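 HeLa cells were seeded at 1500 per well in six-well plates and grown 48 h in regular medium. Cells were exposed to test compound or 5-Fu (positive control) at indicated concentrations for 7 days. They were then PBS-washed, fixed with paraformaldehyde 30 min, stained with crystal violet 30 min, and photographed. Clone formation rate was quantified; mean ± SD of three separate experiments.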

MCF-7 cells = test: Colony formation assay, MCF-7; settings: 0.5 mM (so in the source), vs 5-Fu 5 μM
In short: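 MCF-7 cells grown in DMEM with 10 % FBS and 1 % penicillin–streptomycin at 37 °C, 5 % CO2. Seeded at 1500 cells/well in six-well plates, grown 48 h, then exposed to test compound or 5-Fu for 7 days. Washed with PBS, fixed with paraformaldehyde for 30 min, stained with crystal violet for 30 min, photographed. Clone formation rate quantified; mean ± SD of three separate experiments.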

IC50 (Hela; Homo sapiens, HeLa, read-out: IC50(μM) Hela, MTT, 48 h, Hela): 3.2 µM | IC50 (Hela; read-out: IC50(μM) Hela, MTT, Hela): 3.2 ± 0.21 µM | IC50 (A549; Homo sapiens, A549, 48 h, read-out: IC50(μM) A549): 5.19 ± 0.23 µM | IC50 (HepG2; Homo sapiens, HepG2, 48 h, read-out: IC50(μM) HepG2): 5.81 ± 0.37 µM | IC50 (MCF-7; Homo sapiens, MCF7, 48 h, read-out: IC50(μM) MCF-7, MTT, 48 h, MCF-7): 3.85 µM | IC50 (MCF-7; read-out: IC50(μM) MCF-7, MTT, 48 h, MCF-7): 3.85 ± 0.28 µM
Structure (SMILES): COc1cc(OC)c(C(=O)/C=C/c2ccc(Br)cn2)c(OC)c1 [B3, (E)-3-(5-bromopyridin-2-yl)-1-(2,4,6-trimethoxyphenyl)prop-2-en-1-one]
fold potency than 5-fluorocrail, Hela (Hela; Hela cells, vs 5-Fu): over 10 fold | inhibitory effect on cell viability over time, Hela (Hela; MTT at 24 h, 48 h and 72 h): excellent inhibitory effect | inhibitory effect on cell viability over time, A549 (A549; MTT at 24 h, 48 h and 72 h): excellent inhibitory effect | inhibitory effect on cell viability over time, HepG2 (HepG2; MTT at 24 h, 48 h and 72 h): excellent inhibitory effect | apoptosis index (Hela cells [1]; 0.5 μM): 16.78% | apoptosis index (Hela cells [1]; 1 μM): 26.41% | apoptosis index (Hela cells [1]; 2 μM): 30.95% | apoptosis index (Hela cells [1]; 4 μM): 39.8% | fold potency than 5-fluorocrail, MCF-7 (MCF-7; MCF-7 cells, vs 5-Fu): over 10 fold | inhibitory effect on cell viability over time, MCF-7 (MCF-7; MTT at 24 h, 48 h and 72 h): excellent inhibitory effect | toxicity on normal cells [2]: low toxicity to normal cells | morphological changes of Hela cells (Hela cells [3]): cells shrinkage, nuclear division and formation of apoptotic bodies | colony formation, Hela (Hela cells [4]): slightly better than the positive control | colony formation, MCF-7 (MCF-7 cells): slightly better than the positive control
